Data taken from ChEMBL document CHEMBL1126988, “Quinolone antibacterials containing the new 7-[3-(1-aminoethyl)-1- pyrrolidinyl] side chain: the effects of the 1-aminoethyl moiety and its stereochemical configurations on potency and in vivo efficacy” (J Med Chem, 1993).
Converted amounts (≈) assume the structure as drawn.

Legend:
Enterobacter cloacae = assay: Minimum inhibitory concentration in vitro against Enterobacter cloacae MA 2646; format: functional
Escherichia coli [1] = assay: Antibacterial activity against Escherichia coli Vogel after oral administration in mouse; format: functional; conditions: for ED50: Escherichia coli, po, read-out: PD50
Enterococcus faecalis [2] = assay: Minimum inhibitory concentration was evaluated in vitro against Enterococcus faecalis MGH-2; format: functional
Procedure, shortened: (§1)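 Standard microtitration broth assay against a panel of 10 Gram-positive and Gram-negative organisms. MIC read in µg/mL and averaged over multiple experiments.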

Pseudomonas aeruginosa = assay: Minimum inhibitory concentration was evaluated in vitro against Pseudomonas aeruginosa UI-18; format: functional; procedure, shortened: as §1
Klebsiella pneumoniae = assay: Minimum inhibitory concentration was evaluated in vitro against Klebsiella pneumoniae MGH2; format: functional; procedure, shortened: as §1
Providencia rettgeri = assay: Minimum inhibitory concentration was evaluated in vitro against Providencia rettgeri M1771; format: functional; procedure, shortened: as §1
Streptococcus pyogenes [3] = assay: Antibacterial activity measured as mouse protection against Streptococcus pyogenes C 203 after subcutaneous administration; format: functional; conditions: for ED50: Streptococcus pyogenes, C 203, sc, read-out: PD50
DNA gyrase = DNA gyrase (Escherichia coli, UniProt P0AES4+P0AES6); assay: Inhibition against DNA gyrase; format: protein-complex assay
Streptococcus pyogenes [4] = assay: Compounds were evaluated in vivo for antibacterial activity for mouse protection against Streptococcus pyogenes C 203 after oral administration; format: functional; conditions: for ED50: Streptococcus pyogenes, C 203, po, read-out: PD50
Streptococcus pyogenes [5] = assay: Minimum inhibitory concentration was evaluated in vitro against Streptococcus pyogenes C 203; format: functional; procedure, shortened: as §1
Escherichia coli [6] = assay: Antibacterial activity against Escherichia coli Vogel after subcutaneous administration in mouse; format: functional; conditions: Escherichia coli, sc; read-out: PD50
Staphylococcus aureus [7] = assay: Minimum inhibitory concentration was evaluated in vitro against Staphylococcus aureus H 228; format: functional; procedure, shortened: as §1
Streptococcus pneumoniae = assay: Minimum inhibitory concentration was evaluated in vitro against Streptococcus pneumoniae SV-1; format: functional; procedure, shortened: as §1
Escherichia coli [8] = assay: Antibacterial activity in vitro against Escherichia coli Vogel; format: functional; procedure, shortened: as §1
Staphylococcus aureus [9] = assay: Minimum inhibitory concentration was evaluated in vitro against Staphylococcus aureus UC 76; format: functional; conditions: Staphylococcus aureus; read-out: MIC; procedure, shortened: as §1
[10] = target: DNA gyrase (Escherichia coli) (UniProt P0AES6+P0AES4); assay: Initial inhibition as minimal concentration to induce cleavage of DNA gyrase complex; format: protein-complex assay
Procedure, shortened: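 DNA gyrase isolated and purified from E. coli H560. Uses the initial cleavage method with relaxed Col E1 plasmid DNA as substrate. Read-out is the lowest drug concentration (µg/mL) giving detectable cleavage, seen by agarose gel electrophoresis with ethidium bromide staining. Averaged over multiple experiments, accurate to ±50%.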

Streptococcus pyogenes [11] = assay: Antibacterial activity expressed as Minimum inhibitory concentration was evaluated in vitro against Streptococcus pyogenes C 203; format: functional; procedure, shortened: as §1
[12] = Clonogenic cytotoxicity against hamster V-79 cells; format: functional, Cricetulus griseus, V79
Procedure, shortened: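 Chinese hamster V-79 cells grown overnight, then drug-treated for 3 h at 37 °C. Medium is replaced with fresh medium and cells are incubated 5 days to allow colony formation. IC50 (µg/mL) is the concentration inhibiting colony formation by 50% relative to control.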

Mus musculus = species on record: Mus musculus; assay: Compounds were evaluated for phototoxicity no-effect dose in mouse; format: functional
Procedure, shortened: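 Depilated female CD-1 mice, five per dose plus controls. Animals are dosed orally and then exposed daily to UV-A (320–400 nm) for 3 h, for up to 4 days or until a definite positive response. Redness or erythema relative to controls, read 24 h after irradiation, counts as positive. Reported as the highest dose with no effect (mg/kg).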

Enterococcus faecalis [13] = assay: Antibacterial activity expressed as Minimum inhibitory concentration was evaluated in vitro against Enterococcus faecalis MGH-2; format: functional; procedure, shortened: as §1
[14] = Enterobacter cloacae, read-out: MIC
[15] = Enterococcus faecalis, read-out: MIC
[16] = Pseudomonas aeruginosa, read-out: MIC
[17] = Klebsiella pneumoniae, read-out: MIC
[18] = Providencia rettgeri, read-out: MIC
[19] = Streptococcus pyogenes, read-out: MIC
[20] = Staphylococcus aureus, read-out: MIC
[21] = Streptococcus pneumoniae, read-out: MIC
[22] = Escherichia coli, read-out: MIC

Compound	MIC (Enterobacter cloacae; [14])	ED50 (Escherichia coli [1])	MIC (Enterococcus faecalis [2]; [15])	MIC (Pseudomonas aeruginosa; [16])	MIC (Klebsiella pneumoniae; [17])	MIC (Providencia rettgeri; [18])	ED50 (Streptococcus pyogenes [3])	IC50 (DNA gyrase)	ED50 (Streptococcus pyogenes [4])	MIC (Streptococcus pyogenes [5]; [19])	ED50 (Escherichia coli [6])	MIC (Staphylococcus aureus [7]; [20])	MIC (Streptococcus pneumoniae; [21])	MIC (Escherichia coli [8]; [22])	MIC (Staphylococcus aureus [9])	further results
NCC1CCN(c2cc3c(cc2F)c(=O)c(C(=O)O)cn3C2CC2)C1 (stereo not drawn)	0.1 µg/mL (≈ 0.29 µM)	> 100 mg/kg	0.05 µg/mL (≈ 0.145 µM)	0.8 µg/mL (≈ 2.32 µM)	0.1 µg/mL (≈ 0.29 µM)	0.2 µg/mL (≈ 0.579 µM)	4 mg/kg	1450 nM	> 100 mg/kg	0.013 µg/mL (≈ 0.0376 µM)	2 mg/kg	0.05 µg/mL (≈ 0.145 µM)	0.013 µg/mL (≈ 0.0376 µM)	0.05 µg/mL (≈ 0.145 µM)	0.006 µg/mL (≈ 0.0174 µM)	
NCC1CCN(c2nc3c(cc2F)c(=O)c(C(=O)O)cn3C2CC2)C1 (stereo not drawn)	0.1 µg/mL (≈ 0.289 µM)	17 mg/kg	0.025 µg/mL (≈ 0.0722 µM)	0.2 µg/mL (≈ 0.577 µM)	0.1 µg/mL (≈ 0.289 µM)	0.4 µg/mL (≈ 1.15 µM)	4 mg/kg	2170 nM	39 mg/kg	0.025 µg/mL (≈ 0.0722 µM)	1 mg/kg	0.1 µg/mL (≈ 0.289 µM)	0.1 µg/mL (≈ 0.289 µM)	0.05 µg/mL (≈ 0.144 µM)	0.003 µg/mL (≈ 0.00866 µM)	
CC1(CN)CCN(c2cc3c(cc2F)c(=O)c(C(=O)O)cn3C2CC2)C1 (stereo not drawn)		43 mg/kg				0.8 µg/mL (≈ 2.23 µM)	3 mg/kg	2780 nM	31 mg/kg		3 mg/kg	0.1 µg/mL (≈ 0.278 µM)			0.013 µg/mL (≈ 0.0362 µM)	
C[C@@H](N)[C@H]1CCN(c2cc3c(cc2F)c(=O)c(C(=O)O)cn3C2CC2)C1 (racemic)		47 mg/kg						1390 nM			1 mg/kg				0.025 µg/mL (≈ 0.0696 µM)	MIC (Enterobacter cloacae): 0.05 µg/mL (≈ 0.139 µM); MIC (Enterococcus faecalis [2]): 0.025 µg/mL (≈ 0.0696 µM); MIC (Pseudomonas aeruginosa): 0.4 µg/mL (≈ 1.11 µM); MIC (Klebsiella pneumoniae): 0.1 µg/mL (≈ 0.278 µM); MIC (Providencia rettgeri): 0.2 µg/mL (≈ 0.556 µM); PD50 (Streptococcus pyogenes [3]): 1 mg/kg; PD50 (Streptococcus pyogenes [4]): 11 mg/kg; MIC (Streptococcus pyogenes [5]): 0.003 µg/mL (≈ 0.00835 µM); MIC (Staphylococcus aureus [7]): 0.05 µg/mL (≈ 0.139 µM); MIC (Streptococcus pneumoniae): 0.013 µg/mL (≈ 0.0362 µM); MIC (Escherichia coli [8]): 0.05 µg/mL (≈ 0.139 µM)
CC1(CN)CCN(c2nc3c(cc2F)c(=O)c(C(=O)O)cn3C2CC2)C1 (stereo not drawn)	0.1 µg/mL (≈ 0.277 µM)	10 mg/kg	0.05 µg/mL (≈ 0.139 µM)	0.8 µg/mL (≈ 2.22 µM)	0.1 µg/mL (≈ 0.277 µM)	0.4 µg/mL (≈ 1.11 µM)	2 mg/kg	13900 nM	6 mg/kg	0.05 µg/mL (≈ 0.139 µM)	2 mg/kg	0.025 µg/mL (≈ 0.0694 µM)	0.025 µg/mL (≈ 0.0694 µM)	0.2 µg/mL (≈ 0.555 µM)	0.006 µg/mL (≈ 0.0166 µM)	
CN[C@H](C)[C@H]1CCN(c2c(F)cc3c(=O)c(C(=O)O)cn(C4CC4)c3c2OC)C1 (racemic)	0.05 µg/mL (≈ 0.124 µM)	5 mg/kg	0.025 µg/mL (≈ 0.062 µM)	0.8 µg/mL (≈ 1.98 µM)	0.1 µg/mL (≈ 0.248 µM)	0.2 µg/mL (≈ 0.496 µM)	0.1 mg/kg				1 mg/kg	0.013 µg/mL (≈ 0.0322 µM)	0.003 µg/mL (≈ 0.00744 µM)	0.05 µg/mL (≈ 0.124 µM)	0.003 µg/mL (≈ 0.00744 µM)	Initial inhibition [10]: < 0.5 µg/mL; MIC (Streptococcus pyogenes [11]): 0.003 µg/mL (≈ 0.00744 µM); Cytotoxicity [12]: 33 µg/mL; Dose (Mus musculus): >100 mg/kg
C[C@@H](N)[C@@H]1CCN(c2cc3c(cc2F)c(=O)c(C(=O)O)cn3C2CC2)C1	0.2 µg/mL (≈ 0.556 µM)		0.1 µg/mL (≈ 0.278 µM)	1.6 µg/mL (≈ 4.45 µM)	0.4 µg/mL (≈ 1.11 µM)	0.8 µg/mL (≈ 2.23 µM)	2 mg/kg	2090 nM	> 100 mg/kg	0.025 µg/mL (≈ 0.0696 µM)		0.2 µg/mL (≈ 0.556 µM)	0.025 µg/mL (≈ 0.0696 µM)	0.1 µg/mL (≈ 0.278 µM)	0.05 µg/mL (≈ 0.139 µM)	
CCn1cc(C(=O)O)c(=O)c2cc(F)c(N3CC[C@@H]([C@@H](C)N)C3)c(F)c21	0.1 µg/mL (≈ 0.274 µM)	15 mg/kg		1.6 µg/mL (≈ 4.38 µM)	0.2 µg/mL (≈ 0.547 µM)	0.4 µg/mL (≈ 1.09 µM)	2 mg/kg		19 mg/kg	0.05 µg/mL (≈ 0.137 µM)	2 mg/kg	0.1 µg/mL (≈ 0.274 µM)	0.05 µg/mL (≈ 0.137 µM)	0.1 µg/mL (≈ 0.274 µM)	0.025 µg/mL (≈ 0.0684 µM)	MIC (Enterococcus faecalis [13]): 0.1 µg/mL (≈ 0.274 µM)
C[C@@H](N)[C@H]1CCN(c2nc3c(cc2F)c(=O)c(C(=O)O)cn3-c2ccc(F)cc2F)C1 (racemic)	0.2 µg/mL (≈ 0.463 µM)		0.025 µg/mL (≈ 0.0578 µM)	0.8 µg/mL (≈ 1.85 µM)	0.2 µg/mL (≈ 0.463 µM)	0.4 µg/mL (≈ 0.925 µM)	1 mg/kg	1160 nM	1 mg/kg		1 mg/kg	0.05 µg/mL (≈ 0.116 µM)	0.006 µg/mL (≈ 0.0139 µM)	0.1 µg/mL (≈ 0.231 µM)	0.006 µg/mL (≈ 0.0139 µM)	PD50 (Escherichia coli [1]): 3 mg/kg; MIC (Streptococcus pyogenes [11]): 0.006 µg/mL (≈ 0.0139 µM); Cytotoxicity [12]: 280 µg/mL; Dose (Mus musculus): >100 mg/kg
